# Assay outcomes from PubChem.
# CCR6 antag: CCR6 receptor antagonists, primary screen, cell-based, CHO-K1, luminescence, beta-arrestin, uHTS | C-C chemokine receptor type 6 (Homo sapiens), P51684 | CHO-K1 CCR6 PathHunter beta-arrestin, CCL20-stimulated | hit rate 0.49% among 340,000 | inhibition, % at 20 µM | AID 493098, 2011;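 active = compounds whose inhibition of the agonist-driven luminescence signal at 20 µM reaches about 50%, limit read from the data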;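 also: cells stimulated with CCL20 at 14 nM final; plate controls were DMSO with CCL20 for no effect and DMSO without agonist for full effect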
# CXCR6 inh: CXCR6 receptor inhibitors, primary screen, cell-based, beta-arrestin, luminescence, CHO-K1 PathHunter, 1536-well | hit rate 0.36% among 360,000 | AID 602244, 2012 | inhibition, % at 20 µM | C-X-C chemokine receptor type 6 (Homo sapiens), O00574; in the data active = inhibition above about 34%, passing the limit was not always enough;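 also: antagonist mode with CXCL16 agonist at 10 nM final; 0% = 10 nM CXCL16 with DMSO and 100% = unstimulated wells without agonist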
# APJ agonist: agonists of human apelin receptor APJ, primary screen, CHO-K1 cells, PathHunter beta-arrestin, luminescence; AID 2520, 2010; 0% DMSO wells, 100% apelin; P35414; activation, % at 20 µM; hit rate 0.11% among 330,000;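 active = activation more than six SD over the plate average, tested at 20 µM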;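 also: 0% = DMSO alone and 100% = apelin-13 at 10 nM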
#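 Assay system – PathHunter CHO-K1 APJ (AGTRL-1) beta-arrestin reporter cells · Compound – one dose, 20 µM compound, 1% DMSO · Timing – compound 90 min 25 °C, reagent 1 h · Measured by – luminescence from split beta-galactosidase complementation, Galacton Star/Emerald II substrate · Measure – beta-arrestin recruitment to APJ as agonist activity, luminescent signal · Benchmarks – DMSO vs Apelin-13 10 nM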
# APJ antagonist: antagonists of human apelin receptor APJ, primary screen, CHO-K1 cells, beta-arrestin complementation, luminescence; P35414; inhibition, % at 20 µM; hit rate 0.32% among 330,000; AID 2521, 2010;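 active = inhibition above about 40% at 20 µM, limit read from the data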;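 also: cells challenged with 10 nM apelin-13 agonist together with compound; plate controls were apelin-13 plus DMSO wells for no effect and DMSO wells lacking apelin-13 for full effect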
# EBI2 block: EBI2 receptor antagonists, beta-arrestin recruitment, primary screen, cell-based, luminescence, 7a,25-OHC stimulation, uHTS; 7a,25-OHC stimulated; inhibition, % at 5 µM; AID 651636, 2012; hit rate 0.81% among 360,000; in the data active = inhibition above about 38%;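 also: enzyme fragment complementation signal reports receptor beta-arrestin coupling in cells; 0% = agonist plus DMSO wells and 100% = wells without agonist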
# Target sequence (P32249 whole entry, looked up, the tested form may be a part): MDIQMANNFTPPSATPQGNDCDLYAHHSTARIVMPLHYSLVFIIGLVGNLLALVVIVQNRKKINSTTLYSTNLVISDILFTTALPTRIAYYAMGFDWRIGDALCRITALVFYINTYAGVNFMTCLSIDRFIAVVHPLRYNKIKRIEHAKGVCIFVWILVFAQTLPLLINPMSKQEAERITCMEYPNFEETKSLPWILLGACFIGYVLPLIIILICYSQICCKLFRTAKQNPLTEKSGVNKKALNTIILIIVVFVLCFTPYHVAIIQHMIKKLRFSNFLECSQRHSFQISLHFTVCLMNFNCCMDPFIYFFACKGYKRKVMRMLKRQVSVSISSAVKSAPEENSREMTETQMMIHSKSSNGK
# m5-HT2A agonist: mouse Htr2a agonists via beta-arrestin recruitment, primary screen, cell-based, luminescence; CHO-K1 mHTR2A beta-arrestin complementation; percent of 30 µM serotonin response; activation, % at 7.6 µM; hit rate 0.66% among 360,000; AID 624169, 2012;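 active = activation above a run cutoff, the mean activation of all tested compounds plus 3 SD, cut at about 14% in these data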;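 also: 0% = plate median of compound wells and 100% = 30 µM serotonin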
# EBI2 conf: EBI2 antagonist hit retest, beta-arrestin, confirmation, cell-based, single concentration, luminescence, 7a,25-OHC stimulation. AID 651997, 2013. 7a,25-OHC antagonism. shares compounds with EBI2 block. hit rate 29% among 2,400. inhibition, % at 5 µM;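 active = inhibition of at least 50%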
# EBI2 ag: EBI2 agonist activity of antagonist hits, confirmation, counter-screen for EBI2 antagonist project, cell-based, single concentration, agonist mode, luminescence; 2,400 tested, under 10 active; shares compounds with EBI2 block; EBI2-expressing cells, 60 min; 0% vehicle, 100% 7α,25-dihydroxycholesterol control; activation, % at 5 µM;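 active = activation of at least 50%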
# bGal counter: E. coli beta-galactosidase enzyme inhibition, confirmation, counter-screen for EBI2 antagonist project, biochemical, luminescence, single concentration; shares compounds with EBI2 block; purified beta-galactosidase, luminescent Galacton Star, 15 min; inhibition, % at 5 µM; hit rate 1% among 2,400;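 active = replicate-average signal at least 3 plate SD below neutral wells, shown as high inhibition, flagging enzyme-inhibiting false positives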;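 also: 0% = DMSO wells with enzyme and 100% = wells lacking enzyme; higher means stronger loss of beta-gal luminescence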
# Starred values were filed as active, the others as inactive; . = not tested or not shown. In the library only some 2.1% were active in any assay of this set; here they are far more common.
SMILES,CCR6 antag,CXCR6 inh,APJ agonist,APJ antagonist,EBI2 block,m5-HT2A agonist,EBI2 conf,EBI2 ag,bGal counter
Cc1ccc2c(c1)-n1c(nc3ccccc3c1=O)C(Cc1ccc(O)cc1)NC2=O (centres undefined),.,.,-3,4,.,.,.,.,.
COc1ccccc1N1CCN(S(=O)(=O)c2ccc3nc(-c4ccccc4)[nH]c3c2)CC1,11,-1,2,-21,53*,-2,32,1,5
Cc1cccc(C)c1-n1nnnc1C(c1ccnc2ccccc12)N1CCCC1 (centres undefined),.,8,.,.,6,7,.,.,.
O=S(=O)(Nc1cccc2ncccc12)c1cccc(C(F)(F)F)c1,-3,2,3,-7,1,-3,.,.,.
COc1ccccc1N1CCN(C(=O)c2cc(-c3ccco3)on2)CC1,0,0,-3,16,19,-4,.,.,.
Clc1ccc(Cl)c(-c2nn3c(COc4ccccc4)nnc3s2)c1,-4,4,-6,37,53*,0,25,1,10
Cc1cccc(N2CCN(CC(=O)NCc3ccc(Cl)cc3)CC2)c1C,10,0,-5,9,6,-6,.,.,.
Cc1cc(C)cc(NC(=O)C(=O)NCC2CCCO2)c1 (centres undefined),-3,-1,-3,14,-9,-2,.,.,.
O=C1C=C(c2cccc3c2oc2ccccc23)C[C@@H](c2ccc(F)cc2)C1,4,-2,-4,3,76*,6,56*,0,-12
O=C1NC(=Nc2ccccc2)S/C1=C\c1cccnc1,-2,-5,-5,16,45*,-1,51*,-1,-6
Nc1[nH]c(C(=O)c2ccccc2)c(-c2ccccc2C(F)(F)F)c1C(=O)c1cccs1,.,7,.,.,45*,4,20,-1,-7
COc1ccc(Cc2nnc(NC(=O)c3ccc(Cl)c([N+](=O)[O-])c3)s2)cc1,14,3,-2,6,1,4,.,.,.
C(=C\c1ccccc1)/CN1CCN(C(CCc2ccccc2)c2nnnn2C2CCCC2)CC1 (centres undefined),.,10,.,.,51*,-11,31,4,12
C(=C\c1nccc2c1[nH]c1ccccc12)/c1ccccc1,-20,-10,0,6,55*,-1,35,2,-2
CCOC(=O)C1=C(O)/C(=C/c2cc(OC)c(O)c(OC)c2)SC1=Nc1ccc(OC)cc1,21,13,.,.,49*,0,49,2,14
COc1ccc(C=NNC(=O)CCCCC(=O)NN=Cc2ccc(OC)cc2)cc1,6,11,.,.,13,-1,.,.,.
O=C(/C=C/c1cccc(Br)c1)NCC1CCCCC1,21,-2,-3,0,43*,-7,35,-1,-18
COc1ccc(N2CCN(C(=O)CSc3ccc(C)cc3)CC2)cc1,5,4,-3,3,64*,1,58*,1,3
COc1ccc(C=CC(=O)c2ccc(OCc3ccccc3)c(OC)c2)cc1OC,.,6,.,.,14,-6,.,.,.
Cc1ccc(C(C)C)c(OCc2ccc(C(=O)N/N=C/c3ccc(C(=O)O)cc3)cc2)c1,8,-3,-2,-5,40*,2,8,0,8
